Source: PubChem BioAssay
Sampled rows, rich in hits. Any-hit rate of the full collection: about 1.8%.
Platelet DG rel: modulates dense granule release in human platelets. human platelet-rich plasma, SFLLRN dense granule ATP release, luminescence. inhibition, %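 (compounds screened at 7.5 µM in platelet-rich plasma)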. 0.22% of 300,000 active. AID 1663;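 active = mean replicate score, as percent of positive control, at or above 50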
hK5 inh: blocks human kallikrein 5 protease activity | recombinant hK5, fluorogenic AMC substrate cleavage | Q9Y337 | inhibition, % at 5 µM | 0.59% of 210,000 active;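 active = inhibition of 40% or more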;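 also: 0% = enzyme controls without compound and 100% = no-enzyme blanks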
Target sequence (Q9Y337 67-293 limits assumed): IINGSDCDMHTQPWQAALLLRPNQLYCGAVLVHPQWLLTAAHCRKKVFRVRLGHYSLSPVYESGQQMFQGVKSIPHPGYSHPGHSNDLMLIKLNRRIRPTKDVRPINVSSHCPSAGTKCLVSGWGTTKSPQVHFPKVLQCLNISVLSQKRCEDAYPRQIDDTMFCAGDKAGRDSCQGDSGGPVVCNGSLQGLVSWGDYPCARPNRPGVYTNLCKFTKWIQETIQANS
FXIa inh 1536: blocks human coagulation factor XIa protease activity; P03951; purified FXIa, Boc-Glu-Ala-Arg-AMC fluorogenic substrate; inhibition, % at 5 µM; 0.14% of 220,000 active; AID 798;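 active = inhibition of at least 40%; inactive = inhibition below 40%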;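 also: fluorescence of freed AMC excited at 355 nm; 0% = enzyme without compound and 100% = no enzyme blank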
Wee1 stabilizer: inhibitors of human Wee1 degradation; P30291; HeLa Luc-Wee1K328M stability, luciferase luminescence; 100% = proteasome inhibitor MG132 effect; reporter increase, % at 5 µM; 1.2% of 220,000 active; AID 1321;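 active = activation above the mean of all tested compounds plus 3 SD, set per screening run, cut at about 8.8% in these data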;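 also: cells exposed to compound for 20 h before luminescence read; 0% = DMSO alone and 100% = MG132 at 30 µM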
Thrombin inh: inhibitors of human thrombin | inhibition, % at 5 µM | 0.26% of 220,000 active | alpha-thrombin, Boc-VPR-AMC fluorogenic substrate cleavage | AID 1046 | P00734;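 active = inhibition at or above 40%; inactive = inhibition below 40%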;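 also: 0% = enzyme with no compound and 100% = wells without enzyme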
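Test system: human alpha-thrombin protein / Dosing: one concentration per compound, 5 µM, with 0.2% DMSO / Medium: pH 7.5 Tris-saline with Tween 20 / Benchmarks: no-compound enzyme wells and no-enzyme blanks / Read-out basis: percent inhibition of thrombin substrate cleavage / Timing: reaction at room temperature / Measured by: fluorescence, ex 355 nm, em 460 nm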
FXIIa inh 1536: inhibitors of human coagulation factor XIIa; P00748; purified FXIIa, Boc-QGR-AMC fluorogenic substrate, 2 h; inhibition, % at 5 µM; 0.3% of 220,000 active; in the data active = inhibition above about 40%;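 also: 0% = enzyme with no compound and 100% = blank without enzyme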
* = called active by the depositor; x = no result given.

SMILES	Platelet DG rel	hK5 inh	FXIa inh 1536	Wee1 stabilizer	Thrombin inh	FXIIa inh 1536
COc1cc(C2C3=C(CCCC3=O)Nc3[nH]n(-c4ccccc4)c(=O)c32)ccc1OC(C)=O (stereo not drawn)	-1.9	6.6	-4.8	-1.7	-1.4	7.9
Cc1ccc(-c2nc(N/N=C/c3ccncc3)c3ccccc3n2)cc1	109.4*	2.7	-3.8	-4.5	-5.0	2.9
Cc1cc(C)cc(-n2ccnc2SCC(=O)O)c1	6.9	0.3	-1.0	4.2	-9.2	4.7
CCN1CCN(CCNC(=O)c2ccc(/C=C3\Sc4ccccc4N(Cc4ccccc4F)C3=O)cc2)CC1	-13.3	-6.6	-10.2	-3.1	-21.1	5.3
Cc1cc(N/N=C/c2ccc(N(C)C)cc2)nc(NCc2ccccc2)n1	0.7	1.1	-0.2	-0.4	-3.3	6.4
CN(CC(=O)Nc1ccc(C#N)cc1)Cc1ccc(Cl)cc1Cl	1.0	52.4*	-1.7	0.7	25.0	23.4
COc1ccc(COc2cc(-c3cccc(OC)c3)nc3ccc(N)cc23)cc1	4.2	-24.0	23.1	9.5*	4.0	17.4
Cc1cc(C)cc(NC(=O)C(=O)NCCCN2CCOCC2)c1	5.9	18.8	5.2	2.8	2.8	14.4
Cn1ncc2c(=O)n(CC(=O)NC34CC5CC(CC(C5)C3)C4)cnc21	x	-13.9	0.9	1.0	-5.0	6.2
COc1ccccc1N1CCN(c2ccc(-c3ccccc3)nn2)CC1	53.8*	-10.5	-9.2	4.0	5.9	4.3
O=c1c2ccccc2nc2n1CCCCC2	2.3	-22.1	2.6	-1.3	3.2	17.1
Cc1cc(C(=O)OCC(=O)Nc2cccc(S(=O)(=O)N(C)C)c2)c(C)o1	-7.1	6.7	3.1	1.4	2.2	10.5
O=C(c1cc(Cl)nc2ccccc12)N1CCc2ccccc2C1	-2.2	26.5	41.9*	0.7	2.6	29.8
COC(=O)c1cc(=O)c2c(C)nc(C(Cl)(Cl)Cl)nc2[nH]1	-8.6	1.0	-0.3	10.2*	0.2	8.6
CSc1ccc(/C=N/NC(=O)c2cccc(O)c2)cc1	71.7*	3.4	14.3	-0.7	-1.9	9.8
Cc1ccc2nc(-c3ccc(NC(=O)CN4CCN(C(=O)c5ccco5)CC4)cc3)sc2c1	7.2	-5.0	4.8	10.9*	-1.0	11.6
Cc1[nH]c2ccccc2c1NC(=O)CN1CCN(C(=O)c2ccco2)CC1	14.9	20.4	38.4	0.6	35.3	59.3*
CCCCSc1ccc2nc(-c3ccc(C#N)cc3)cn2c1	-2.4	-37.4	1.0	2.8	0.4	13.0
Cn1c(SCC(=O)c2ccc3c(c2)NC(=O)CO3)nc2ccccc21	-2.9	37.5	24.9	-1.0	53.5*	22.4
CCOc1ccc(C2CC(=O)N(Nc3ccc([N+](=O)[O-])cc3[N+](=O)[O-])C2=O)cc1 (stereo not drawn)	3.3	21.1	15.0	1.1	45.4*	18.3
O=S(=O)(CCNCc1cccs1)c1ccc(Cl)cc1	-3.0	49.8*	-4.5	-0.7	-7.2	-1.3
CC(=O)c1c(C)nn(CC(=O)NC2CCCN(Cc3ccc(CC(C)C)cc3)C2)c1C (stereo not drawn)	76.5*	x	x	x	x	x
O=C(CSc1nncs1)NC(=O)NC1CCCC1	-0.7	-16.5	-21.1	-4.0	0.9	3.4
Clc1ccc(-n2cc(COCc3ccccc3)nn2)cc1	1.1	45.8*	-1.1	-1.7	-4.8	6.6
O=C(c1ccccc1)c1cc2ccc(O)cc2oc1=O	94.6*	0.0	8.2	-2.6	3.4	24.8
SMILES	Platelet DG rel	hK5 inh	FXIa inh 1536	Wee1 stabilizer	Thrombin inh	FXIIa inh 1536
CCCc1ccc(C(=O)O/N=C(\N)c2ccccn2)cc1	76.9*	x	x	x	x	x
O=C(CO/N=C/c1ccccc1O)N1CCc2ccccc21	-0.7	44.5*	5.1	0.6	25.1	3.7
COCCNC(=O)c1cc(-c2ccncc2)nc2ccc(S(=O)(=O)N3CCOCC3)cc12	-0.5	-1.3	0.9	-0.3	1.3	7.0
Cc1ccc(-c2nc(-c3ccccn3)no2)cc1	52.4*	4.9	6.3	-4.8	3.9	18.9
COC(=O)c1cccc(NC(=S)Nc2cc(Cl)ccc2OC)c1	1.2	x	0.4	-2.5	-0.8	13.4
Cc1ccc(CN2CCNC(=O)C2CC(=O)NCCCn2ncc3ccccc32)o1 (stereo not drawn)	x	x	3.2	14.9*	2.1	9.0
CN(C)S(=O)(=O)N1CCc2ccccc21	2.4	71.6*	10.2	-0.8	24.3	23.2
Cc1ccc(OC(C)C(=O)N(C)Cc2ccccc2)c([N+](=O)[O-])n1 (stereo not drawn)	-3.4	x	x	x	x	x
CCN(c1ccccc1)S(=O)(=O)c1ccc(C(=O)Nc2nnc(COC)o2)cc1	15.9	13.5	11.4	0.4	22.7	55.1*
Cc1nc(NC(=O)/C=C/c2ccco2)sc1C	-3.8	-9.4	5.0	8.9*	-3.8	12.9
CCOC(=O)c1sc(NC(=O)c2cccs2)cc1C	32.8	-10.4	-7.4	1.2	2.2	-8.7
COCC(=O)n1nc(-c2ccccc2)nc1NCc1ccc(N(C)C)cc1	-0.2	-25.4	-7.5	2.2	11.8	-6.5
O=C(CN1CCOCC1)N/N=C/c1ccc(-c2cccc(Cl)c2Cl)o1	1.0	-5.8	3.0	1.3	-5.3	6.2
CC(=O)NC(NC(=S)Nc1cccc(Br)c1)C(Cl)(Cl)Cl (stereo not drawn)	10.5	-5.1	-5.6	1.2	-7.0	0.4
COc1cccc(CNC(=O)Cc2ccc(OC)c(S(=O)(=O)N3CCOCC3)c2)c1	-6.8	x	x	x	x	x
O=C(CCCn1cc([N+](=O)[O-])cn1)N1CCCCC1	4.9	x	-1.1	-0.3	0.2	10.7
CCCS(=O)(=O)N1CCN(Cc2ccc([N+](=O)[O-])cc2)CC1	-5.4	-2.1	1.5	5.9	-12.4	10.9
NC(=O)C1(N2CCCCC2)CCN(C(=O)Nc2ccccc2C(F)(F)F)CC1	53.5*	3.0	1.2	0.2	-1.7	7.4
O=C(NCc1ccccc1)NC(=O)c1ccccc1	-7.1	-6.2	1.2	4.4	2.1	6.9
COc1ccccc1C(=O)n1nc(-c2cccnc2)nc1N	-15.8	61.3*	-3.8	1.4	x	85.5*
CC(=O)c1ccc(N2CCN(S(=O)(=O)c3cccc(S(=O)(=O)N4CCOCC4)c3)CC2)cc1	3.5	89.6*	8.6	-1.5	12.2	46.8*
CCN(C(=O)CSC1=Nc2ccccc2C2CC=NN12)C1CCS(=O)(=O)C1 (stereo not drawn)	4.1	-0.2	2.0	2.0	1.1	8.1
CN(C)c1ccc(/C=N/NC(=O)c2ccnn2C)cc1	73.0*	6.5	-4.4	-1.9	13.7	2.1
C=CCNC(=O)C1(c2ccccc2)CC1(Cl)Cl (stereo not drawn)	-14.9	-16.1	4.7	-1.4	-6.3	16.2
Cc1ccnc(Cc2ccccc2)n1	0.6	x	x	x	x	x
CC(C)(C)NC(=O)Cn1ccc(=N)c2ccccc21	-7.5	24.1	15.3	-2.6	18.0	21.2
